# From PubChem
# hiPSC survival: enhancers of single-cell hiPSC survival, primary screen, ATPlite luminescence | 360,000 compounds, 0.044% hits | survival enhancement, % at 20 µM | 100% = ROCK inhibitor wells, 0% = DMSO | AID 602274, 2012; in the data active means survival enhancement above about 18%;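 further: cells exposed to compounds for 16 hours before the ATP read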
# SKN-1 inh: suppressors of acrylamide-induced Pgst-4::GFP reporter in worms, primary screen, SKN-1 inhibitor project, whole organism, uHTS, GFP/RFP fluorescence ratio, strain VP596; inhibition, % at 21.8 µM; C. elegans VP596 Pgst-4::GFP/RFP ratio, 24 h; 360,000 compounds, 0.49% hits;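 active means interference check ratio from 0.5 to 1.5 plus GFP to RFP signal ratio inhibition reaching or exceeding a fixed threshold, cut at about 30% in these data, passing the limit was not always enough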
# MT1-MMP act inh: blockers of MT1-MMP proenzyme processing, primary screen, HT1080 RFP-PRO-GFP cells, GFP/RFP fluorescence; Matrix metalloproteinase-14 (Homo sapiens), P50281; GFP/RFP ratio fluorescence, overnight; percent of plate control window, DMSO zero; GFP/RFP ratio change, % at 20 µM; 360,000 compounds, 0.061% hits; AID 651647, 2012;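 active means GFP/RFP ratio change of at least 30% with cell ATP level not reduced by more than half and red fluorescence within 50% of control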
#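 Assay system: HT1080 RFP-PRO-GFP cells | Dosing: 20 µM single dose, 1% DMSO | Incubation: Cells overnight before dosing, compound overnight, 37 °C, 5% CO2 | Evaluation: GFP/RFP fluorescence ratio | Control set: DMSO-only wells and HT1080 RFP-L50D-GFP cell wells as references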
# Cneo AK release: Cryptococcus neoformans cell lysis inducers, primary screen, AK release luminescence, single concentration. 360,000 compounds, 0.2% hits. C. neoformans lysis, adenylate kinase release luminescence, 4 h; normalised: neutral wells 0, clomiphene wells 100. AID 651654, 2012. lysis activity, % at 15 µM;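 active means mean lysis activity across replicates of at least 80%, whatever share of replicates individually reach that level; inactive means mean lysis activity below 80%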
#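 Assay system: log-phase C. neoformans yeast / Quantity: yeast cell density of 5 × 10^6 cells/mL / Medium: fresh YPD growth medium / Compound: single dose / Timing: static 4 h at 37 °C with compound, 1 h detection / Measured by: adenylate kinase release luminescence / Read-out: lysis from increased AK signal / Benchmarks: Clomiphene as positive lysis control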
# DAGLB inh: DAGLB lipase inhibitors, primary screen, biochemical, fluorescence, HTS | 340,000 compounds, 0.059% hits | HEK293T DAGLB membrane lysate, EnzChek fluorogenic substrate | inhibition, % at 5.17 µM; in the data active means inhibition above about 34%;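 further: 0% = enzyme with vehicle and 100% = wells lacking enzyme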
# Target sequence (Q8NCG7 whole entry, looked up): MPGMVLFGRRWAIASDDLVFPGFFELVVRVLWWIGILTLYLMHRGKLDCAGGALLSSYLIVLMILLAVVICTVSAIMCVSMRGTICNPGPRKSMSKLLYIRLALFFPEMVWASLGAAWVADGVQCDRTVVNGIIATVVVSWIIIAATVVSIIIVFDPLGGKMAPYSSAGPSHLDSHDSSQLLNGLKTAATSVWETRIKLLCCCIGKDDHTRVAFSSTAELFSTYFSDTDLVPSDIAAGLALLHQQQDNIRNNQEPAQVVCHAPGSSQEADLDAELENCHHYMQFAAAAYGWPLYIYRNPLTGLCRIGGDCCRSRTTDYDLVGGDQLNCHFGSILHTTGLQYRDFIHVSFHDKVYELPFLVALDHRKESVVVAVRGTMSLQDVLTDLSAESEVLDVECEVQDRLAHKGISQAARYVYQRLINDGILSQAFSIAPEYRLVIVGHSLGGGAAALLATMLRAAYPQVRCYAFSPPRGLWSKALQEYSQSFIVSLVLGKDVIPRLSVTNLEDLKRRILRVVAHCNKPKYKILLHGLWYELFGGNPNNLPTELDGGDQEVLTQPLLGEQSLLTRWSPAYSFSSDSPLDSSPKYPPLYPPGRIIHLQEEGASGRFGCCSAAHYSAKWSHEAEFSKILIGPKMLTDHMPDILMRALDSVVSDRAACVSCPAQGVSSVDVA
# rRNA inh HTS: reduced GFP signal of wild-type E. coli, primary screen, bacterial rRNA inhibitor project, GFP/RFP fluorescence, OD600, single point. 350,000 compounds, 1.6% hits. E. coli WT GFP vs humanized-ribosome RFP mutants, 24 h; active compounds read low; DMSO median 0, no signal -100. GFP signal change (wild-type ribosome), % (no concentration beside the values). AID 720706, 2013;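 active means significant combined selectivity score with lowered wild-type GFP, culture density cut under 30%, mutant RFP and density less affected; inactive means any of these conditions unmet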
# AID977621: growth inhibition of wild-type GFP E. coli, dose response, H69 mutant RFP, cherry-pick | shares compounds with rRNA inh HTS | E. coli wild-type GFP strain growth, fluorescence, 24 h | activity change, negative = inhibition at 50 µM | 1,900 tested, under 10 active | AID 977621, 2014;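 active means Wild-type ribosome reporter drop at least double the humanized mutant ribosome reporter drop, growth loss under a set limit; inconclusive means no clear call, values can overlap the other calls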;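 further: wild-type GFP and H69 mutant RFP strains grown together 50/50 in each well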
# AID977628: E. coli growth inhibition, wild-type GFP versus h24 humanized RFP strain, dose response, h24 mutant RFP vs wild-type GFP, cherry-pick; shares compounds with rRNA inh HTS; E. coli WT GFP strain growth, fluorescence, 24 h; activity change, negative = inhibition at 50 µM; 1,900 tested, under 10 active; AID 977628, 2014;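 active means compound lowering the normal-ribosome reporter at least twice as much as the humanized-ribosome reporter, growth loss under a set limit; inconclusive means no clear call, values can overlap the other calls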;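 further: wild-type GFP and h24 humanized RFP strains co-cultured 1 to 1 per well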
# Numbers without * were called inactive; ? = inconclusive; . = not tested or not shown. Only some compounds are listed: those with a hit (about 1.8% of all), similar ones and a draw of the others.
SMILES,hiPSC survival,SKN-1 inh,MT1-MMP act inh,Cneo AK release,DAGLB inh,rRNA inh HTS,AID977621,AID977628
Cc1cc(C)cc(NC(=O)COC(=O)CC2CCCC2)c1,-0.2,8.8,2.6,0.4,-8.9,-19.2*,-12.5,-6.41
CC1CCN(CC(O)COCCC23CC4CC(CC(C4)C2)C3)CC1 (stereo not drawn),-1.2,8.4,6.4,-1.7,-3.4,-40.4*,-2.77,.
O=S(=O)(c1ccccc1)N1CC[C@@H]2[C@H]1c1cc(C#CC3CCCCC3)ccc1N[C@@H]2CO,.,.,.,.,.,-2.5,.,.
CCC(=O)Nc1sc(Cc2ccccc2)c(C)c1C(N)=O,-3.1,6.3,-4.9,.,0.7,-51.0,.,.
COc1ccc(OC)c(Nc2nc(N)c([N+](=O)[O-])c(N3CCOCC3)n2)c1,0.6,-8.8,-3.5,-2.9,-4.7,-31.0*,?,.
C[C@@H]1CN([C@H](C)CO)C(=O)Cc2cc(NC(=O)c3ccncc3)ccc2O[C@H]1CN(C)S(=O)(=O)c1ccc(F)cc1,.,.,.,-0.7,.,-3.7,.,.
CC(NC(=O)C12CC3CC(C)(CC(C)(C3)C1)C2)c1ccncc1 (stereo not drawn),-0.4,5.6,-5.3,1.4,0.3,-23.6*,-19.6,-7.7
CCN1C(=O)C(CC(=O)Nc2ccc(F)cc2)N(CCCN2CCN(c3ccc(F)cc3)CC2)C1=S (stereo not drawn),1.7,-15.6,5.1,.,-2.4,-52.9*,-4.84,?
C=CCN(CC=C)C(=O)c1ccc2nc(Cc3ccc(OC)c(OC)c3)oc2c1,1.9,13.8,1.1,-2.2,-1.9,-32.9*,.,?
COc1ccccc1N1CCN(C(=O)CCSCc2ccccc2F)CC1,-0.2,-5.0,-7.8,.,0.7,4.3,.,.
O=C(Nc1ccc(-c2nnc3n2CCCCC3)cc1)c1cc2ccccc2o1,-1.0,2.0,-0.6,.,1.2,-20.4*,-7.44,-3.19
CC(C)C#Cc1ccc([C@H]2[C@@H](CO)N3CCCCN(S(=O)(=O)Cc4ccccc4)C[C@H]23)cc1,.,.,.,1.8,.,-41.0,.,.
O=C(Nc1cc(S(=O)(=O)N2CCCCC2)ccc1N1CCCCC1)C1CC1,-0.6,5.0,1.1,.,-0.2,-20.1*,-6.49,-5.63
Cc1ccc(S(=O)(=O)NC(=O)C2(C)CCN2C(=O)CCc2ccc(Cl)cc2Cl)cc1 (stereo not drawn),3.8,6.1,-1.4,0.7,.,-16.2,.,.
C[C@@H]1CN([C@@H](C)CO)S(=O)(=O)c2ccc(C3=CCCC3)cc2O[C@H]1CN(C)C(=O)C1CC1,.,.,.,.,.,-3.3,.,.
C[C@H]1CCCCO[C@H](CN(C)Cc2ccc(C(=O)O)cc2)[C@@H](C)CN([C@@H](C)CO)C(=O)c2cc(NS(=O)(=O)c3ccc(F)cc3)ccc2O1,.,.,.,-12.4,.,2.8,.,.
Cc1cccc(-c2nsc(SCC(=O)NCC3CCCO3)n2)c1 (stereo not drawn),-0.5,7.5,2.5,.,2.1,-21.9*,-3.06,1.95
Cc1ccccc1NCC(=O)Nc1cc(S(=O)(=O)N2CCCCC2)ccc1C,-0.3,12.0,1.3,0.4,2.6,5.5,.,.
C[C@H](CO)N1C[C@H](C)[C@@H](CN(C)C)OCCCC[C@H](C)Oc2ccc(NC(=O)Nc3cccc4ccccc34)cc2C1=O,.,.,.,3.3,.,0.9,4.03,?
COc1ccc(CNC(=O)c2sc3nc4c(c(C(F)(F)F)c3c2N)CCC4)cc1OC,0.6,3.3,-7.9,-3.0,-1.2,-19.3*,-0.684,3.27
Cc1ccc2oc(=O)n(CCCOc3ccccc3C)c2c1,0.0,1.6,-3.9,.,-18.4,-19.0*,-8.36,?
COCC(=O)N(C)C[C@@H]1Oc2ncc(-c3ccc(C#N)cc3)cc2C(=O)N([C@H](C)CO)C[C@@H]1C,.,.,.,-1.9,.,-2.8,.,.
O=C(c1cc(S(=O)(=O)N2CCOCC2)ccc1Cl)N1CCc2ccccc2C1,0.2,-1.3,2.0,-0.3,0.6,-20.2*,-12.4,-9.05
CNC[C@@H]1Oc2ncc(/C=C/c3ccccc3)cc2C(=O)N([C@H](C)CO)C[C@H]1C,.,.,.,.,.,1.2,.,.
C[C@@H]1CN([C@@H](C)CO)C(=O)c2cccc(NC(=O)Nc3ccc(F)cc3)c2O[C@H]1CN(C)Cc1ccc(C(=O)Nc2ccccc2N)cc1,.,.,.,.,.,-8.7,.,.
SMILES,hiPSC survival,SKN-1 inh,MT1-MMP act inh,Cneo AK release,DAGLB inh,rRNA inh HTS,AID977621,AID977628
C[C@H]1CCCCO[C@H](CN(C)Cc2ccc(Cl)c(Cl)c2)[C@@H](C)CN([C@@H](C)CO)C(=O)c2cc(NC(=O)Cc3ccccc3)ccc2O1,.,.,.,0.7,.,-4.3,.,.
O=c1[nH]c(/C=C/c2ccccc2Cl)c([N+](=O)[O-])c(=O)[nH]1,0.0,18.0,-5.8,0.1,6.8,-24.5,.,.
CSc1ccc(CN(C)C(=O)C(c2ccccc2)c2ccccc2)cc1,-0.4,3.6,-4.4,-3.5,-8.4,-20.6*,-10.7,?
O=C(Nc1nc(-c2ccc(S(=O)(=O)N3CCCCCC3)cc2)cs1)c1cccs1,-1.5,0.6,.,1.6,-5.3,.,.,.
COc1cc2ccccc2cc1C(=O)NC1CCCCC1,-0.2,10.3,0.6,1.1,-3.8,-27.9*,-15.6,-9.67
CCN(C(=O)COC(=O)c1cn(-c2ccccc2)nc1-c1ccccc1)C1CCS(=O)(=O)C1 (stereo not drawn),-0.6,2.1,-0.3,.,-1.8,-38.7*,-23.9,-12.2
COc1ccccc1C#Cc1ccc([C@@H]2[C@@H](C#N)N(C(=O)C3CC3)[C@H]2CO)cc1,.,.,.,-1.4,.,0.7,.,.
CCn1nc(C)cc1C(=O)N1CCCC(C(=O)c2ccc3ccccc3c2)C1 (stereo not drawn),-0.4,-3.6,1.8,.,-1.4,-19.5*,-4.3,.
O=C(C[C@H]1CC[C@H]2[C@@H](COC[C@@H](O)CN2C(=O)Nc2ccc(Cl)cc2)O1)N1CCCCC1,.,.,.,87.4*,.,-17.6*,.,?
CC(C)NC(=O)N(C)C[C@H]1OCCCC[C@@H](C)Oc2ccc(NC(=O)Nc3cccc4ccccc34)cc2C(=O)N([C@@H](C)CO)C[C@H]1C,.,.,.,-3.6,.,-30.7*,.,?
CN1CCN(C(=O)C[C@H]2CC[C@H]3[C@@H](COC[C@@H](O)CN3C(=O)Nc3ccc(Cl)cc3)O2)CC1,.,.,.,-0.7,.,-19.0*,.,?
Cc1ccc(CC(=O)N(C)CC(=O)Nc2ccc(N3CCOCC3)cc2)cc1C,-0.5,-0.8,4.4,0.5,-0.5,4.2,.,.
CCN=C1NN=C(c2ccc(C)cc2)CS1,-2.8,8.2,-5.2,0.5,-1.1,-22.5*,-10.5,-8.07
